Measured values as given in ChEMBL document CHEMBL1212762, “In vivo activity of ceftobiprole in murine skin infections due to Staphylococcus aureus and Pseudomonas aeruginosa” (Antimicrob Agents Chemother, 2010).

Columns and labels:
Staphylococcus aureus [1] = test: Antimicrobial activity against methicillin-susceptible Staphylococcus aureus Smith OC 4172 infected in SKH1 mouse assessed as log change in bacterial colony forming unit per gram of skin tissue at 25 mg/kg/day, sc (reference value: 1.6 deltalog CFU); assay type: functional; details: route subcutaneous
Method in brief: (§1)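 Female hairless immunocompetent SKH1 mice were anaesthetised and injected s.c. with 0.2 ml Cytodex bead inoculum (0.1% vol/vol beads in BHI; 6.7–7.0 log10 CFU/mouse): MSSA OC 4172 in the left flank, MRSA OC 8525 in the right. Drug was given at 1, 3, 25 and 27 h post-infection. At 48 h, flank lesions were excised, weighed and homogenised in saline, then plated on TSA (18 h, 37°C). The value is Δlog CFU/g versus the inoculum, from 5 mice/dose, run twice and pooled.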

Staphylococcus aureus [2] = test: Antimicrobial activity against methicillin-susceptible Staphylococcus aureus Smith OC 4172 infected in SKH1 mouse assessed as log change in bacterial colony forming unit per gram of skin tissue at 1.6 mg/kg/day, sc (reference value: 1.6 deltalog CFU); assay type: functional; details: route subcutaneous
[3] = fT>MIC in Staphylococcus aureus Smith OC 4172 infected sc dosed SKH1 mouse at 50 mg/kg, sc administered twice at 1 and 3 hrs after infection; assay type: functional; details: route subcutaneous
[4] = fT>MIC in Staphylococcus aureus OC 8525 infected sc dosed SKH1 mouse administered in 24 hrs dosing interval; assay type: functional
Method in brief: (§2)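 Plasma levels came from female hairless SKH1 mice given single s.c. doses at the nape 24 h after flank s.c. infection with Cytodex beads. S. aureus work used immunocompetent mice. P. aeruginosa work used mice made neutropenic with cyclophosphamide i.p., 150 mg/kg at day −5 and 100 mg/kg at day −1. Drug assayed by HPLC with diode-array detection. Noncompartmental analysis.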

Staphylococcus aureus [5] = test: Antimicrobial activity against methicillin-resistant Staphylococcus aureus OC 8525 infected in SKH1 mouse assessed as log change in bacterial colony forming unit per gram of skin tissue at 100 mg/kg/day, sc (reference value: 0.8 deltalog CFU); assay type: functional; details: route subcutaneous; method in brief: as §1
[6] = fT>MIC in Pseudomonas aeruginosa OC 4351 infected sc dosed SKH1 mouse administered in 24 hrs dosing interval; assay type: functional
Plasma [7] = test: fAUC (0-infinity) in immunocompetent SKH1 mouse plasma at 50 mg/kg, sc; assay type: ADME, organism-based; parameters: dose 50 mg/kg, route subcutaneous; details: in vivo
Method in brief: (§3)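 Female SKH1 hairless mice, immunocompetent or cyclophosphamide-neutropenic, infected s.c. with MRSA OC 8525 or P. aeruginosa OC 4354 on the Cytodex beads (left flank), sterile beads on the right. Single dose 24 h later: s.c. at the nape, or linezolid 50 mg/kg oral. Plasma and skin (DMSO homogenate) sampled over time, HPLC with diode array.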

[8] = Protein binding in mouse plasma; assay type: ADME, cell-free; details: read-out: PPB (converted)
[9] = Tmax in immunocompetent SKH1 mouse plasma at 50 mg/kg, sc; assay type: ADME, organism-based; parameters: dose 50 mg/kg, route subcutaneous; method in brief: as §3
Staphylococcus aureus [10] = test: Antimicrobial activity against methicillin-susceptible Staphylococcus aureus OC 4172 assessed as inhibition of growth by broth microdilution method; assay type: functional
Staphylococcus aureus [11] = test: Antimicrobial activity against methicillin-resistant Staphylococcus aureus OC 8525 infected in SKH1 mouse assessed as log change in bacterial colony forming unit per gram of skin tissue at 1.6 mg/kg/day, sc (reference value: 0.8 deltalog CFU); assay type: functional; details: route subcutaneous; method in brief: as §1
Staphylococcus aureus [12] = test: Antimicrobial activity against methicillin-resistant Staphylococcus aureus OC 8525 infected in SKH1 mouse assessed as log change in bacterial colony forming unit per gram of skin tissue at 25 mg/kg/day, sc (reference value: 0.8 deltalog CFU); assay type: functional; details: route subcutaneous
[13] = fT>MIC in Staphylococcus aureus OC 8525 infected sc dosed SKH1 mouse at 50 mg/kg, sc administered twice at 1 and 3 hrs after infection; assay type: functional; details: route subcutaneous
Staphylococcus aureus [14] = test: Antimicrobial activity against methicillin-susceptible Staphylococcus aureus Smith OC 4172 infected in SKH1 mouse assessed as log change in bacterial colony forming unit per gram of skin tissue at 6.2 mg/kg/day, sc (reference value: 1.6 deltalog CFU); assay type: functional; details: route subcutaneous
[15] = fT>MIC in Pseudomonas aeruginosa OC 4354 infected sc dosed SKH1 mouse at 50 mg/kg, sc administered twice at 1 and 3 hrs after infection; assay type: functional; details: route subcutaneous
Staphylococcus aureus [16] = test: Antimicrobial activity against methicillin-susceptible Staphylococcus aureus Smith OC 4172 infected in SKH1 mouse assessed as log change in bacterial colony forming unit per gram of skin tissue at 100 mg/kg/day, sc (reference value: 1.6 deltalog CFU); assay type: functional; details: route subcutaneous
Plasma [17] = test: fCmax in immunocompetent SKH1 mouse plasma at 50 mg/kg, sc; assay type: ADME, organism-based; parameters: dose 50 mg/kg, route subcutaneous; details: in vivo; method in brief: as §3
[18] = fT>MIC in Staphylococcus aureus OC 4172 infected sc dosed SKH1 mouse administered in 24 hrs dosing interval; assay type: functional; method in brief: as §2
Staphylococcus aureus [19] = test: Antimicrobial activity against methicillin-resistant Staphylococcus aureus OC 8525 assessed as inhibition of growth by broth microdilution method; assay type: functional
[20] = fT>MIC in Pseudomonas aeruginosa OC 4351 infected sc dosed SKH1 mouse at 50 mg/kg, sc administered twice at 1 and 3 hrs after infection; assay type: functional; details: route subcutaneous
[21] = fT>MIC in Pseudomonas aeruginosa OC 4354 infected sc dosed SKH1 mouse administered in 24 hrs dosing interval; assay type: functional; method in brief: as §2
Staphylococcus aureus [22] = test: Antimicrobial activity against methicillin-resistant Staphylococcus aureus OC 8525 infected in SKH1 mouse assessed as log change in bacterial colony forming unit per gram of skin tissue at 6.2 mg/kg/day, sc (reference value: 0.8 deltalog CFU); assay type: functional; details: route subcutaneous; method in brief: as §1

For `Cc1nnc(SCC2=C(C(=O)O)N3C(=O)[C@@H](NC(=O)Cn4cnnn4)[C@H]3SC2)s1` [CEFAZOLIN], the deltalog10CFU (Staphylococcus aureus [1]) was -2, the deltalog10CFU (Staphylococcus aureus [2]) was -0.6 and the “fT>MIC” value [3] was 2.4 h. The “fT>MIC” value [4] was 1.3%, the deltalog10CFU (Staphylococcus aureus [5]) was -0.3 and the “fT>MIC” value [6] was 6.4%. It also gave a fAUC (Plasma [7]) of 565 µg·min/mL, a fraction unbound [8] of 0.19 and a Tmax [9] of 7.5 min. The MIC (Staphylococcus aureus [10]) was 0.5 µg/mL, the deltalog10CFU (Staphylococcus aureus [11]) was 0.6 and the deltalog10CFU (Staphylococcus aureus [12]) was -1.3. The “fT>MIC” value [13] was 0.3 h, the deltalog10CFU (Staphylococcus aureus [14]) was 1.6 and the “fT>MIC” value [15] was 0.8 h. The deltalog10CFU (Staphylococcus aureus [16]) was -1.7, the fCmax (Plasma [17]) was 19 µg/mL and the “fT>MIC” value [18] was 10.2%. The MIC (Staphylococcus aureus [19]) was 16 µg/mL, the “fT>MIC” value [20] was 1.5 h and the “fT>MIC” value [21] was 3.3%. The deltalog10CFU (Staphylococcus aureus [22]) was -1.2.
